Assay results reported in PubChem BioAssay AID522 (The Scripps Research Institute Molecular Screening Center, 2006).
The campaign covered roughly 65,000 compounds. About 1,200 (1.8%) were called active.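 The calls were made as follows: active = activation above the mean activation of all tested compounds plus 3 SD (cut at about 50% in these data); inactive = the rest.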 Many of the other results were omitted from the sample, so actives are more common in it than they were.

Molecular target: Steroidogenic factor 1 (Homo sapiens) (UniProt Q13285)
Experiment: activators of human SF-1, primary screen, cell-based, CHO-K1, Gal4-SF-1 LBD, luciferase luminescence (AID 522)
Conditions: CHO-K1 Gal4-SF-1 LBD luciferase reporter; at 10 µM; active compounds read high; % increase over DMSO SF-1-specific signal
Outline: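 Test system: CHO-K1 cells with Gal4–hSF-1 LBD chimera plus Gal4-driven luciferase; Input: 4,000 cells/well; Compound: 10 µM only; Times: 20 h compound treatment, 37 °C; Measured by: steady-glow luciferase luminescence, read after 15 min reagent incubation; Measure: percent activation versus DMSO; Control set: DMSO and mock-transfected background; Replicates: one test per compound.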

Chain of Steroidogenic factor 1 (Homo sapiens) (Q13285 whole entry, looked up, the tested form may be a part): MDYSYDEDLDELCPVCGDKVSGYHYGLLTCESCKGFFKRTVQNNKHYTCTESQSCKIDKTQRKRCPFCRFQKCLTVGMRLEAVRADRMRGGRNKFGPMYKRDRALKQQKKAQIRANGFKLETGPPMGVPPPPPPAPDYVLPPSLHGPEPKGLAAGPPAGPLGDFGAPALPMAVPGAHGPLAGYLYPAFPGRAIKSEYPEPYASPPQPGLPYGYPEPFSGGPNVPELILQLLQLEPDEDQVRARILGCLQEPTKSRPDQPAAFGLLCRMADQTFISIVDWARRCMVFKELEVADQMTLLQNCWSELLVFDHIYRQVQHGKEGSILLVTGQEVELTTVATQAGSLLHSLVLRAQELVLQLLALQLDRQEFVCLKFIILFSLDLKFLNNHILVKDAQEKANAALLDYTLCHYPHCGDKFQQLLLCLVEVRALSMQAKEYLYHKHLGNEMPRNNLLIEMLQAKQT

activation, inactive:
O=C(CSc1nnc(-c2ccc(NS(=O)(=O)c3ccccc3)cc2)o1)NCC1CCCO1 (stereo not drawn) -0.8%
CCc1ccc(N2CC(C(=O)NC3=NCCS3)CC2=O)cc1 (stereo not drawn) -7.9%
CCOC(=O)c1ccc(-n2c(C)nc3c(cnn3-c3ccccc3C)c2=O)cc1 17.1%
COc1ccccc1NC(=O)CSc1nnc(-c2ccoc2C)n1CCc1ccccc1 -3.3%
Clc1ccc(Cc2nn3c(-c4ccncc4)nnc3s2)cc1 15.3%
Cc1cc(C)nc(NC(=O)Nc2ccccc2C(F)(F)F)n1 14.8%
O=C(c1cc(-c2cccs2)on1)N1CCCCC1 41.3%
CCOC(=O)N1CCN(C(=O)C2CCN(S(C)(=O)=O)CC2)CC1 10.2%
COc1ccc(CNC(=O)C2CCN(S(=O)(=O)N3CCOCC3)CC2)cc1 18.7%
COc1cc2cc(CN(CCN3CCCC3)C(=O)Nc3ccccc3Cl)c(=O)[nH]c2cc1OC -8.6%
Cn1nnc(NC(=O)CSc2ncn[nH]2)n1 4.4%
CCCC(=O)Nc1cccc(-c2cn3ccsc3n2)c1 45.8%
CCCc1[nH]nc2c1C(c1ccc(Br)s1)C(C#N)=C(N)O2 (stereo not drawn) 15.9%
Cc1c(C(=O)NCC2CCCO2)sc2nc(-c3ccccc3)cn12 (stereo not drawn) 9%
O=C(CCc1ccccc1)Nc1cccc(-c2nnc(-c3ccco3)o2)c1 27.9%
N#Cc1nc(COc2ccc(-c3ccccc3)cc2)oc1NCc1cccnc1 -9.1%
Cc1cccc(NC(=O)c2ccccc2NC(=O)C(C)(C)C)n1 -22.9%
CCCCCOC(=O)NCCOC(=O)Nc1ccc(C(=O)OCC)cc1 -12.6%
N#CC1=C(N)C(C#N)(C#N)[C@H](c2ccsc2)[C@H]2COCC=C12 -1.6%
CC(C)C(NC(=O)OCc1ccccc1)C(=O)OCC(=O)N1C(C)CCCC1C (stereo not drawn) -2.9%
CCOc1cccc(C(=O)Nc2cccnc2)c1 6.8%
COc1ccc(-n2nnc3c(=O)n(CC(=O)OCc4ccccc4)cnc32)cc1 9.3%
Cc1cc(C)cc(N(CC(=O)NCC2CCCO2)S(=O)(=O)c2c(C)noc2C)c1 (stereo not drawn) -8.7%
Cc1cc(C(=O)NCCCc2ccccc2)no1 16.8%
CCCCOc1ccc(-c2nnc(-c3ccco3)o2)cc1 23.6%
CCOc1ccccc1NC(=O)Nc1cc(OC)ccc1OC -10%
O=C(O)C1CCCCC1C(=O)Nc1ccc(Cl)cc1 (stereo not drawn) -2.8%
Cc1cccc(-n2c(N)c(C(=O)N3CCN(C)CC3)sc2=S)c1 3.5%
O=C(Cc1nn[nH]n1)NCCC1=CCCCC1 3.7%
Cc1ccccc1-c1nnn(CC(=O)c2ccc(S(=O)(=O)N3CCCC3)cc2)n1 -10.4%
O=C(c1cccnc1NCc1ccccc1)N1CCOCC1 -2.1%
CC(=NCC1CCCO1)c1c(O)[nH]c(=O)[nH]c1=O (stereo not drawn) 12.9%
CCOC(=O)c1[nH]c2ccc(OC)cc2c1NC(=O)CCN1CCN(Cc2ccccc2)CC1 -7.7%
CCOc1ccc2nc(NCCNS(=O)(=O)c3ccccc3)c(C#N)cc2c1 9.2%
CCSc1nc(C)nc2c1oc1ccccc12 -10.2%
CCOC(=O)c1nc(-c2ccc3c(c2)OCO3)[nH]c1C 46.3%
COc1ccccc1CNC(=O)CCn1c(=O)sc2ccccc21 -21.4%
CC1Cn2c(nnc2-c2cccs2)S1 (stereo not drawn) -15.2%
Cc1cc(N2C(=O)C(=O)/C(=C(/O)c3ccccc3)C2c2cccc(Br)c2)no1 (stereo not drawn) 2.6%
CCOC(=O)C1CCCN(C(=O)c2ccc(CS(=O)(=O)c3ccc(Br)cc3)o2)C1 (stereo not drawn) 19.7%
CN(C(=O)COc1ccccc1)c1nnc(-c2ccncc2)s1 -6.7%
Cc1occc1C(=O)Nc1nnc(-c2ccncc2)s1 20.4%
CCCc1[nH]nc2c1C(c1c(C)nn(-c3ccccc3)c1Cl)C(C#N)=C(N)O2 (stereo not drawn) 6.3%
CCCNC(=O)Nc1ccccc1C(=O)Nc1ccc(OC)cc1 7.4%
Cc1cccc(N2CCN(S(=O)(=O)c3ccc4c(c3)c(=O)n(C)c(=O)n4C)CC2C)c1 (stereo not drawn) 3.8%
COc1ccc(NC(=O)c2c(C)oc3c2CCCC3)cc1 26.5%
CCC(Oc1ccccc1)C(=O)NCc1cccnc1 (stereo not drawn) -4.9%
COc1ccc(S(=O)(=O)N2CCCC2)c(C)c1C -8.5%
CC(=O)Nc1ccc(S(=O)(=O)N2CCN(C3CCCCCCC3)CC2)cc1 -6.4%
CCn1c(SCC(=O)Nc2nc3ccc(OC)cc3s2)nnc1-c1ccoc1C 13.2%
CCOC(=O)c1c(C)[nH]c(C(=O)COc2ccc3c(c2)OCO3)c1C 28.5%
COc1ccc(CCN(C)C(=O)C2CCCN(Cc3ccc(OC)c(OC)c3)C2)cc1OC (stereo not drawn) 5.8%
COc1ccccc1Nc1ncc(C(C)=O)c(C)n1 34%
CC(C)Cn1c(CCC(=O)O)ccc1-c1cccs1 2.5%
O=C(Oc1cccnc1)c1cc2ccccc2oc1=O -8.6%
O=C(OCC(=O)N1CCCC1)c1ccco1 14.1%
COc1ccc(-c2cc(C(F)(F)F)n3nc(C(=O)N4CCOCC4)c(Cl)c3n2)cc1 -9.4%
COc1ccc(NC(=O)c2ccc(OC)cc2)cc1 30.5%
CC(=O)Cc1nsc(NC(=O)c2csc3c2CCCC3)n1 18%
c1ccc(-c2nnc3n2NC(c2ccc4c(c2)OCO4)S3)cc1 (stereo not drawn) -14.9%
Cc1cccc(C)c1NC(=O)N1CC=C(n2c(=O)[nH]c3ccccc32)CC1 -7.6%
c1c2c(cc3sc(N4CCCCC4)nc13)OCCO2 -71.4%
COc1ccc(NS(=O)(=O)c2ccc(NC(=O)C(C)(C(F)(F)F)C(F)(F)F)cc2)nn1 -13.6%
CCc1nnc(NC(=O)CSc2nnc(Cc3ccccc3)n2-c2ccc(OC)cc2)s1 -17.5%
COC(=O)c1cc(Cl)c(NC(=O)c2ccco2)cc1OC -3%
COC(=O)c1ccc(Oc2nc(NC(C)C)nc(SC)n2)cc1 2.8%
O=C(Nc1ccc(Cl)cn1)Nc1cccs1 47.6%
CCOC(=O)C1CCN(C(=O)Cc2c(C(=O)O)[nH]c3ccccc23)CC1 -12.1%
O=C(c1c(Cl)nc2sccn12)N1CCCc2ccccc21 4.7%
CC(C)NC(=O)CCCn1c(=S)[nH]c2cc3c(cc2c1=O)OCO3 2.9%
CCOC(=O)C1CCN(C(=O)CC2C(=O)N(Cc3ccccc3)C(C)c3nc4ccccc4n32)CC1 (stereo not drawn) 14.5%
O=S(=O)(c1cccc(-c2nnc(SC(F)F)n2-c2ccccc2)c1)N1CCCCC1 4.3%
COc1ccc(NC(=O)CSc2nnc(-c3cccs3)n2Cc2ccco2)cc1OC -6%
CCCCCNC(=O)Cc1ccc(OC)cc1 -9.8%
COc1ccc(C2C(C(=O)Nc3ccccc3OC)=C(C)Nc3nnnn32)c(OC)c1 (stereo not drawn) -6.7%
O=C(O)[C@@H]1CCCN1c1ncnc2sc3c(c12)CCC3 -13.4%
Cc1ccc(C(=O)Nc2ccc3c(c2)OCO3)cc1S(=O)(=O)N1CCCCC1 22.6%
CC(C)(C)NC(=O)c1cc(NC(=O)c2ccco2)cc(NC(=O)c2ccco2)c1 22%
O=C(CCS(=O)(=O)c1ccccc1)Nc1nc2c(s1)CCCC2 3.8%
O=C(c1cc(-c2ccccc2O)on1)N1CCCC1 20.3%

activation, active:
COc1ccc(NC(=O)Nc2cccc3cccnc23)cc1 65.5%
O=C(CSCc1cccs1)N1CCCC1 60.5%
O=C(Cn1cnc2c(cnn2-c2ccccc2)c1=O)NCc1ccccc1 70.3%
C=C(C)CSc1nc(N)c2c3c(sc2n1)CCC3 51.5%
CC(C)(C)c1csc(NC2=NS(=O)(=O)c3ccccc32)n1 50.5%
Fc1ccc2nc(Nc3nc4c(s3)CCCC4)sc2c1 90%
Cc1cc2nc(-c3ccc(NC(=O)c4cccnc4)cc3)oc2cc1C 54.8%
Cc1cccc(-c2noc(-c3ccc(F)cc3)n2)c1 77.6%
c1ccc(CSc2nnc(-c3ccco3)n2Cc2ccccc2)cc1 76%
Cc1cccc(NC(=O)c2ccc3ccccc3n2)n1 98.6%
CCN1C(=O)/C(=C2\SC(N3CCCCC3)=NC2=O)c2ccccc21 53.9%
O=C(c1cnn2ccccc12)N1CCc2ccccc21 111%
O=S(=O)(Nc1ccc2nc(-c3ccco3)[nH]c2c1)c1ccccc1 53.5%
COc1ccc(-c2noc(-c3cccc(OC)c3OC)n2)cc1OC 100%
CCCCOC(=O)c1[nH]c(C)c(C(=O)OC)c1C 77.7%
O=C(Cc1ccccc1)n1nc(-c2ccccc2)nc1NCc1ccco1 50.5%
Cn1nnc2cc(C(=O)NCCC3=CCCCC3)ccc21 49.9%
N#C/C=C1\Sc2ccccc2C(=O)N1CC(=O)N1CCN(S(=O)(=O)c2ccccc2)CC1 53.6%
N#Cc1nc(Cc2ccccc2)oc1NCCc1ccccc1 63.4%
COc1cc(OC)c(C(=O)Nc2ccc(N(C)C)cc2)cc1OC 51.4%
CC(C)CNC(=O)c1cc(-c2ccc(Br)cc2)on1 52.5%
CC(C)Cc1cc(C(=O)NCCc2ccccc2)no1 80.7%
Cn1c(=O)c(C(=O)Nc2ncccn2)c(O)c2ccccc21 64.2%
